The source made the active and inactive calls. No cut-off for these calls is given here.
Key:
[1] = target: Mitogen-activated protein kinase 11 (Homo sapiens, UniProt Q15759); assay: Inhibition of recombinant SAPK2b/p38beta2 (unknown origin)
Casein kinase 2 = Casein kinase 2 (Homo sapiens, UniProt P67870+P68400+P19784+Q8NEV1); assay: Inhibition of recombinant CK2 (unknown origin); format: protein assay
cells [2] = format: functional, cell-based; conditions: Homo sapiens, NCI-H820, 72 h
BaF3 [3] = assay: cells; format: functional, cell-based; conditions: Mus musculus, BaF3, 72 h
[4] = target: Serine/threonine-protein kinase Nek6 (Homo sapiens, UniProt Q9HC98); assay: Inhibition of recombinant NEK6 (unknown origin)
HCC827 [5] = conditions: Homo sapiens, dose 1-10000 nmol/L, time 12.0 hrs
BaF3 [6] = assay: cells; format: functional, cell-based; conditions: Mus musculus, BaF3, 72 h; remark: listed apart in the source
BaF3 [7] = assay: cells; format: functional, cell-based; conditions: Mus musculus, BaF3, 72 h; remark: listed apart in the source
[8] = target: Ribosomal protein S6 kinase alpha-5 (Homo sapiens, UniProt O75582); assay: Inhibition of recombinant MSK1 (unknown origin)
[9] = target: Mitogen-activated protein kinase 14 (Homo sapiens, UniProt Q16539); assay: Inhibition of recombinant SAPK2a/p38 (unknown origin)
HCC827 [10] = assay: Antitumor activity against human HCC827 cells expressing EGFR Del/T790M mutant xenografted in nude mouse assessed as inhibition of tumor growth at 10 mg/kg/day, po administered for 95 days and measured thrice weekly; format: functional, organism-based; conditions: time 95.0 day
How it was run: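 Nu/nu mice under 2% isoflurane/oxygen inoculated s.c. in lower-right flank with 5 × 10^6 HCC827-GFP or HCC827-Del/T790M cells in 0.2 mL PBS; randomized at mean tumor 400 to 500 mm3. Daily oral gavage 10 mg/kg/d; caliper volume = length × width² × 0.52; body weight monitored daily; ended when control tumors reached 2000 mm3.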

NCI-H3255 [11] = assay: Induction of apoptosis in human NCI-H3255 cells assessed as increase in cleavage of PARP at 1 micromol/L incubated for 72 hrs by Western blotting analysis; format: functional, cell-based; conditions: dose 1.0 µmol/L
[12] = target: Mitogen-activated protein kinase 8 (Homo sapiens, UniProt P45983); assay: Inhibition of recombinant SAPK1c (unknown origin)
BaF3 [13] = assay: cells; format: functional, cell-based; conditions: Mus musculus, BaF3, 72 h; remark: listed apart in the source
BaF3 [14] = assay: cells; format: functional, cell-based; conditions: Mus musculus, BaF3, 72 h; remark: listed apart in the source
Casein kinase I = assay: Inhibition of recombinant CK1 (unknown origin); format: protein assay, Homo sapiens
NCI-H441 = assay: cells; format: functional, cell-based; conditions: Homo sapiens, NCI-H441, 72 h
[15] = target: Tyrosine-protein kinase CSK (Homo sapiens, UniProt P41240); assay: Inhibition of recombinant CSK (unknown origin)
A549 = assay: cells; format: functional, cell-based; conditions: Homo sapiens, A549, 72 h
NCI-H3255 [16] = assay: cells; format: functional, cell-based; conditions: Homo sapiens, NCI-H3255, 72 h
NCI-H3255 [17] = assay: cells; format: functional, cell-based; conditions: Homo sapiens, NCI-H3255, 72 h; remark: listed apart in the source
NCI-H3255 [18] = assay: cells; format: functional, cell-based; conditions: Homo sapiens, NCI-H3255, 72 h; remark: listed apart in the source
[19] = target: Serine/threonine-protein kinase Nek2 (Homo sapiens, UniProt P51955); assay: Inhibition of recombinant NEK2a (unknown origin)
[20] = target: Tyrosine-protein kinase Fes/Fps (Homo sapiens, UniProt P07332); assay: Inhibition of recombinant FES (unknown origin)
[21] = target: Dual specificity mitogen-activated protein kinase kinase 1 (Homo sapiens, UniProt Q02750); assay: Inhibition of recombinant MEK1 (unknown origin)
[22] = Inhibition of recombinant PKB delta ph mutant (unknown origin); set-up: species or system Homo sapiens
[23] = target: Ribosomal protein S6 kinase alpha-1 (Homo sapiens, UniProt Q15418); assay: Inhibition of recombinant MAPKAP-K1a (unknown origin)
[24] = target: Receptor tyrosine-protein kinase erbB-3 (Homo sapiens) (UniProt P21860); assay: Inhibition of ERBB3 phosphorylation in human HCC827 cells expressing GFP at 1 to 10000 nmol/L incubated for 12 hrs by Western blotting analysis; format: cell-based; conditions: dose 1-10000 nmol/L
BaF3 [25] = assay: cells; format: functional, cell-based; conditions: Mus musculus, BaF3, 72 h; remark: listed apart in the source
NIH3T3 = conditions: Mus musculus, dose 1-10000 nmol/L, time 6.25 hrs
BaF3 [26] = assay: cells; format: functional, cell-based; conditions: Mus musculus, BaF3, 72 h; remark: listed apart in the source
cells [27] = format: functional, cell-based; conditions: Homo sapiens, NCI-H1819, 72 h
[28] = Inhibition of recombinant p70S6K (unknown origin); set-up: species or system Homo sapiens
[29] = target: Protein kinase C alpha type (Homo sapiens, UniProt P17252); assay: Inhibition of recombinant PKCa (unknown origin)
[30] = target: Cyclin-dependent kinase 4/cyclin D (Homo sapiens, UniProt P11802); assay: Inhibition of recombinant CDK4/Cyclin D (unknown origin); format: protein-complex assay
BaF3 [31] = assay: cells; format: functional, cell-based; conditions: Mus musculus, BaF3, 72 h; remark: listed apart in the source
[32] = target: MAP kinase-activated protein kinase 2 (Homo sapiens, UniProt P49137); assay: Inhibition of recombinant MAPKAP-K2 (unknown origin)
BaF3 [33] = assay: cells; format: functional, cell-based; conditions: Mus musculus, BaF3, 72 h; remark: listed apart in the source
NCI-H3255 [34] = assay: cells; format: functional, cell-based; conditions: Homo sapiens, NCI-H3255, 72 h; remark: listed apart in the source
Wee1-like protein kinase = Wee1-like protein kinase (Homo sapiens, UniProt P30291); assay: Inhibition of recombinant Wee1 (unknown origin)
BaF3 [35] = assay: cells; format: functional, cell-based; conditions: Mus musculus, BaF3, 72 h; remark: listed apart in the source

Wee1-like protein kinase, sequence (P30291 whole entry): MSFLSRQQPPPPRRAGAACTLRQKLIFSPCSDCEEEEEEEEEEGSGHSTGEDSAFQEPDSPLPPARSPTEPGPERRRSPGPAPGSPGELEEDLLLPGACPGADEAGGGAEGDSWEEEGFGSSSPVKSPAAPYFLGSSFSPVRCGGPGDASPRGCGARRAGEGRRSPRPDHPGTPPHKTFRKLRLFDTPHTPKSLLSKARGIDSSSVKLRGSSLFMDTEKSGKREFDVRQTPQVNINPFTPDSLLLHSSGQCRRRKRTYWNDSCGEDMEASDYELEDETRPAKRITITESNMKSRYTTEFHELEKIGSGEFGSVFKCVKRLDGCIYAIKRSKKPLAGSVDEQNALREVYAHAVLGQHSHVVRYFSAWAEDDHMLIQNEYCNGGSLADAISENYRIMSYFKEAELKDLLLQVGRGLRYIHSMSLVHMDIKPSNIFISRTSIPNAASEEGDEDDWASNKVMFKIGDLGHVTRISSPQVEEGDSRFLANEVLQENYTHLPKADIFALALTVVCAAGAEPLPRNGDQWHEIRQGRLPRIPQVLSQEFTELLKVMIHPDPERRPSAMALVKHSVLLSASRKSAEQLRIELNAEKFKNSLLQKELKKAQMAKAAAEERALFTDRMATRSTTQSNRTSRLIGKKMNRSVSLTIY
Mitogen-activated protein kinase 8, sequence (P45983 whole entry): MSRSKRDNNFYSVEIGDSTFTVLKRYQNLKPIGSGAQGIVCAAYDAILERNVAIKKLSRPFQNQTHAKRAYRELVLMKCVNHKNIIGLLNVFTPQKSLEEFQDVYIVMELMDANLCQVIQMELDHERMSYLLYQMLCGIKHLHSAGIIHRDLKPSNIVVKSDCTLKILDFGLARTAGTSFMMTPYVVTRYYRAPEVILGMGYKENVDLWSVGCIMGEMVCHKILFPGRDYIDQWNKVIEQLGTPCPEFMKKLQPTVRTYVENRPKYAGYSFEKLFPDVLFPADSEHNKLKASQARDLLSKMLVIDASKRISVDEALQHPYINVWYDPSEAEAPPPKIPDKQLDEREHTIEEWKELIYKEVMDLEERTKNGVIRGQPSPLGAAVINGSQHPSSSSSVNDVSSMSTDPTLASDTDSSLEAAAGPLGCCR
Serine/threonine-protein kinase Nek6, sequence (Q9HC98 whole entry): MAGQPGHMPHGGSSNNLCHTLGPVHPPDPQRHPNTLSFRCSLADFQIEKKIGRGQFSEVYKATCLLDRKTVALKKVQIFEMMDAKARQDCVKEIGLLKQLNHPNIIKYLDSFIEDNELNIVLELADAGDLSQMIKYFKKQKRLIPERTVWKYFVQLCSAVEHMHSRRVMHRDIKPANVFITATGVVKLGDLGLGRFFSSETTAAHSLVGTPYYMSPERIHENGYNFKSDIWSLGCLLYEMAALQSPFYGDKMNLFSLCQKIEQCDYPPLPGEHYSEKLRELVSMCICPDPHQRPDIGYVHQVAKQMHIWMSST
MAP kinase-activated protein kinase 2, sequence (P49137 whole entry): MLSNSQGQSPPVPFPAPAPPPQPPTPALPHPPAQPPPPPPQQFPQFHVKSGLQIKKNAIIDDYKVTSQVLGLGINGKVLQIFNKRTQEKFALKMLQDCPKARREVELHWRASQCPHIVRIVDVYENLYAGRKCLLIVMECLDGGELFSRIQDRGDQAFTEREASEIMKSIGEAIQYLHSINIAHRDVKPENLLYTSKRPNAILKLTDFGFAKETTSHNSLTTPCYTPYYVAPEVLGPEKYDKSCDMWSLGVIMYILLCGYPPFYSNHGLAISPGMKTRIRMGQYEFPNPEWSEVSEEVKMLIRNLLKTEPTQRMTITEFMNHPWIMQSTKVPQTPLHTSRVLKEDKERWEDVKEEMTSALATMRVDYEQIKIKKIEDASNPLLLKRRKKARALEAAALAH
Receptor tyrosine-protein kinase erbB-3 (Homo sapiens), sequence (P21860 whole entry): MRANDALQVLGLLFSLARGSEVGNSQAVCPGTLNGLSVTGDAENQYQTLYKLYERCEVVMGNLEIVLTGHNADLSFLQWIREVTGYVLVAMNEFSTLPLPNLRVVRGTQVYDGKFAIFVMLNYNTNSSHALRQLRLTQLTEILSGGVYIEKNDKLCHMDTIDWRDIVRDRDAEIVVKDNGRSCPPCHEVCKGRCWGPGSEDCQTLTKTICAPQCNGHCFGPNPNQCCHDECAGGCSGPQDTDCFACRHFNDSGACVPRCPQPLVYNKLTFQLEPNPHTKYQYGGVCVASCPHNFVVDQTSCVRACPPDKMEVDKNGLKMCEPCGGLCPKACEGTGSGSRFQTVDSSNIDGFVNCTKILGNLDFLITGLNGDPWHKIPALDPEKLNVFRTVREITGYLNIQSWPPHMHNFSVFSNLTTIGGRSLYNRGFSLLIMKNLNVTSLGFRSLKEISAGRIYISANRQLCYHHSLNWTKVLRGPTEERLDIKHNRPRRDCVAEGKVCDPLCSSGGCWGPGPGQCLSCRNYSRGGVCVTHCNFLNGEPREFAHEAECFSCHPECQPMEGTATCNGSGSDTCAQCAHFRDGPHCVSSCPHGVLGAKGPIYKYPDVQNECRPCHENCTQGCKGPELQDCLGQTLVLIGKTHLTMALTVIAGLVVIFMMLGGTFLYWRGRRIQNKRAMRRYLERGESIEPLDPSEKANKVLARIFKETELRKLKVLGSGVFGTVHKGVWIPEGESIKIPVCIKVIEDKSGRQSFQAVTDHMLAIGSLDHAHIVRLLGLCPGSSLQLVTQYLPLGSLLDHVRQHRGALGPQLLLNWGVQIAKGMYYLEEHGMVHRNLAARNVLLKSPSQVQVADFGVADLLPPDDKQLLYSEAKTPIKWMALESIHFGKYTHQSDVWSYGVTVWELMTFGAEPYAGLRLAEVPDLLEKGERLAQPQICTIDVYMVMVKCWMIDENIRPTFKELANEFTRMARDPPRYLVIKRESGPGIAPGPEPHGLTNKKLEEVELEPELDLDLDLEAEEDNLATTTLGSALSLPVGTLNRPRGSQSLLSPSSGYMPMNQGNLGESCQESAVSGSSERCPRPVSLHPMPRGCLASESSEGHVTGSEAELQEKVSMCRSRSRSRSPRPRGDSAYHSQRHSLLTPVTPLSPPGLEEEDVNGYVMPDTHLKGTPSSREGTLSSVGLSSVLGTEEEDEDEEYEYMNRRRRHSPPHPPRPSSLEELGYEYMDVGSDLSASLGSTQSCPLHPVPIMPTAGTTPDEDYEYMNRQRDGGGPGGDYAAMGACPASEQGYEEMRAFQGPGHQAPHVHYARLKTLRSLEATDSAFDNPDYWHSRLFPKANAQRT
Dual specificity mitogen-activated protein kinase kinase 1, sequence (Q02750 whole entry): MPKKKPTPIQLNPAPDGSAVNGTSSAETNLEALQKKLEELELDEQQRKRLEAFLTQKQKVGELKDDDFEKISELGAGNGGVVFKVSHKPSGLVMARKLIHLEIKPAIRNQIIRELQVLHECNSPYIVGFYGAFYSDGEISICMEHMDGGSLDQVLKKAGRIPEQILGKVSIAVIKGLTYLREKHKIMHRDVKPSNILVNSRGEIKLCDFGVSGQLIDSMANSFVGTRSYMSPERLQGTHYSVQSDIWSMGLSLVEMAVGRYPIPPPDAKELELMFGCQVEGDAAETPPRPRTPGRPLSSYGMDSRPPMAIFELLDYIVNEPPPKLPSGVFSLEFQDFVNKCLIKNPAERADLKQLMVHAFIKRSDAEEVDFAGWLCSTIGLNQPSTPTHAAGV
Tyrosine-protein kinase Fes/Fps, sequence (P07332 whole entry): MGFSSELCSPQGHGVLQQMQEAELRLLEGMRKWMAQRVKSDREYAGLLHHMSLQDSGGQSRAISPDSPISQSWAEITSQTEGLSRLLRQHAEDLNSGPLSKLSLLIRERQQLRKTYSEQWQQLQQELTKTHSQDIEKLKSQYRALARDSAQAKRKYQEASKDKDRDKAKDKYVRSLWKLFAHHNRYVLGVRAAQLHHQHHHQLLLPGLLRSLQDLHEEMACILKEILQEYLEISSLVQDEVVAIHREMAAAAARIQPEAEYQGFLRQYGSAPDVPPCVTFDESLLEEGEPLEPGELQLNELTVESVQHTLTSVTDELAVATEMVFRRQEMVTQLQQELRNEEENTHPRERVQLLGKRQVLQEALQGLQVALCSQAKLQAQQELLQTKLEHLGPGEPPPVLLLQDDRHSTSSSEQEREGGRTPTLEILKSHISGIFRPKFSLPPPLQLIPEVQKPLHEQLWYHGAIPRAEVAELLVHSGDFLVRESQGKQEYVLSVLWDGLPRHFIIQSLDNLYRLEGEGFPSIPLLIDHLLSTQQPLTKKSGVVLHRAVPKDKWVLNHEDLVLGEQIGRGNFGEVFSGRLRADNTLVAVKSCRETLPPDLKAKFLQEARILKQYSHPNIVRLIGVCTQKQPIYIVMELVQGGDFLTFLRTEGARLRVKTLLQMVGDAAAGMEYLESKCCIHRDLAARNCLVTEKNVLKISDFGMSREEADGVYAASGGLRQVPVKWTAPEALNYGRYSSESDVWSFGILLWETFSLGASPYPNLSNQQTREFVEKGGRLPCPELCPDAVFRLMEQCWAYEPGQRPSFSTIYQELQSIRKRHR

IC50 [1]: > 10000 nM | IC50 (Casein kinase 2): > 10000 nM | IC50 (cells [2]): 930 nM | IC50 (BaF3 [3]): 300 nM | IC50 [4]: > 10000 nM | IC50 (BaF3 [6]): 1.9 nM | IC50 (BaF3 [7]): 230 nM | IC50 [8]: > 10000 nM | IC50 [9]: > 10000 nM | IC50 [12]: > 10000 nM | IC50 (BaF3 [13]): 2.6 nM | IC50 (BaF3 [14]): 160 nM | IC50 (Casein kinase I): > 10000 nM | IC50 (NCI-H441): 4000 nM | IC50 [15]: > 10000 nM | IC50 (A549): > 10000 nM | IC50 (NCI-H3255 [16]): 1620 nM | IC50 (NCI-H3255 [17]): 1570 nM | IC50 (NCI-H3255 [18]): 7 nM | IC50 [19]: > 10000 nM | IC50 [20]: > 40000 nM | IC50 [21]: > 40000 nM | IC50 [22]: > 10000 nM | IC50 [23]: > 10000 nM | inhibition [24]: Active | IC50 (BaF3 [25]): 1.2 nM | IC50 (BaF3 [26]): 240 nM | IC50 (cells [27]): 29 nM | IC50 [28]: > 10000 nM | IC50 [29]: > 10000 nM | IC50 [30]: > 40000 nM | IC50 (BaF3 [31]): 270 nM | IC50 [32]: > 10000 nM | IC50 (BaF3 [33]): 1.6 nM | IC50 (NCI-H3255 [34]): 7 nM | IC50 (Wee1-like protein kinase): > 10000 nM | IC50 (BaF3 [35]): 2 nM
Compound: COc1cc2ncnc(Nc3ccc(F)c(Cl)c3)c2cc1NC(=O)/C=C/CN1CCCCC1 [DACOMITINIB ANHYDROUS]
inhibition (HCC827 [5]): Active | Activity (HCC827 [10]): Active | Activity (NCI-H3255 [11]): Active | inhibition (NIH3T3): Active

— ChEMBL document CHEMBL5661976 (Cancer Res, 2007)
